# From PubChem
# V1R ag counter: counter-screen for oxytocin receptor agonists: human V1a receptor agonists | P37288 | CHO-V1R cells, Fluo-8 calcium fluorescence, agonist mode; 0% DMSO, 100% 3 nM vasopressin | activation, % at 3 µM | 0.25% of 320,000 active | AID 2797;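 active means activation above the mean activation of all tested compounds plus 3 SD, per screening run, cut at about 20% in these data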;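 further: signal is peak over basal fluorescence ratio across a 100 second FLIPR read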
# OXTR potentiate: potentiates the human oxytocin receptor response | P30559 | CHO-OTR cells, Fluo-8 calcium fluorescence, potentiator mode; 0% = oxytocin EC15, 100% = EC100 | activation, % at 3 µM | 0.061% of 320,000 active | AID 2445;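 active means activation above that plate's cutoff, the mean activation of tested compounds plus 3 SD, cut at about 6.6% in these data, passing the limit was not always enough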;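 further: 100% uses oxytocin at 75 nM as the full agonist control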
# Target sequence (P30559 whole entry, looked up): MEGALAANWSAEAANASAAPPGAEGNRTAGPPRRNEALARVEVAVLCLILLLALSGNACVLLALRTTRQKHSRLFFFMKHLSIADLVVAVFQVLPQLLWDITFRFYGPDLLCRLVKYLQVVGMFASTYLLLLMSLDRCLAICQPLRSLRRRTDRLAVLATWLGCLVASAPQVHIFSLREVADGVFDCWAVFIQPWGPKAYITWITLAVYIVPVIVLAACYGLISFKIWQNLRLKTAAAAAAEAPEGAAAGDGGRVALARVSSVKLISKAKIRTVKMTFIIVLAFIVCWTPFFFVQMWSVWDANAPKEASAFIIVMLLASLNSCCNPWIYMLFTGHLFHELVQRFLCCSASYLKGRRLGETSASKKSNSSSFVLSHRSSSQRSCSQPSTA
#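 Replication – single well per compound, singlicate · Assay system – CHO cell line stably expressing human OTR · Timing – 6 min pre-incubation, 100 s read · Measure – normalized max/min fluorescence ratio, % activation · Doses – 3.0 µM, one dose · Detection – Fluo-8 calcium dye fluorescence · Probe or stimulus – oxytocin near EC15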
# TAAR1 antag: human TAAR1 antagonism | Q96RJ0 | CHO RD-HGA16 TAAR1, Fluo-8 calcium fluorescence, antagonist | inhibition, % at 3 µM | 1.5% of 360,000 active | AID 624466;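 active means inhibition above a per-plate cutoff, the mean inhibition of test compounds on that plate plus 3 SD, cut at about 49% in these data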;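 further: 0% = DMSO plus EC80 beta-PEA response and 100% = DMSO alone without agonist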
#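 System: RD-HGA16 CHO cells with stable hTAAR1 and Gα16 | Probe or stimulus: EC80 β-phenethylamine stimulus | Dosing: 3 µM, single point | Times: Dye loading 75 min at 37 °C, then 30 min room temperature | Measured by: Fluo-8 calcium-sensitive fluorescence | Read-out basis: % inhibition of agonist calcium response | Replicates: n of 1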
# TAAR1 agonist: agonists of human TAAR1. 0.99% of 360,000 active. Q96RJ0. activation, % at 3 µM. CHO RD-HGA16 TAAR1, Fluo-8 calcium fluorescence; vehicle wells 0%, saturating PEA agonist 100%;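 active means activation above the mean activation of all test compounds in the run plus 3 SD, cut at about 38% in these data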
#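 Repeats: no replicates (n 1) | Material: CHO-derived RD-HGA16 cells with stable Gα16 and human TAAR1 | Technique: Kinetic Fluo-8 calcium fluorescence | Schedule: 17-24 h seeding, 75 min 37 °C dye, 30 min RT | Evaluation: % activation from peak over basal fluorescence ratio, DMSO-to-PEA scaled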
# OXTR agonist: agonists of human oxytocin receptor; P30559; CHO-OTR cells, Fluo-8 calcium fluorescence; normalized: DMSO 0%, oxytocin 100%; activation, % at 3 µM; 0.32% of 320,000 active; AID 2435;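 active means activation above the mean of all tested compounds plus 3 SD, cutoff set per screening run, cut at about 20% in these data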;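 further: peak over basal fluorescence ratio from a 100 s FLIPR kinetic read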
# TAAR1 ag conf: confirmation of human TAAR1 agonists; shares compounds with TAAR1 agonist; CHO RD-HGA16 TAAR1, Fluo-8 calcium fluorescence; scaled: DMSO 0%, maximal phenethylamine 100%; activation, % at 3 µM; 82% of 2,400 active; AID 651783;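 active means activation above a cutoff set at the run's mean compound activation plus 3 SD, cut at about 39% in these data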
# Ga16 nonsel ag: nonselective agonism, TAAR1 counter-screen | shares compounds with TAAR1 agonist | activation, % at 3 µM | 50% of 2,400 active | CHO-Ga16 parental, Fluo-8 calcium fluorescence; normalized to maximal ATP response, DMSO zero | AID 651787;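 active means activation above the run cutoff, the mean activation over all tested wells plus 3 SD, cut at about 12% in these data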;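 further: 0% = DMSO wells and 100% = maximal ATP response on the peak over basal ratio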
# TAAR1 desens: human TAAR1 agonist that also desensitizes the receptor | shares compounds with TAAR1 agonist | CHO RD-HGA16 hTAAR1, Fluo-8 calcium, beta-PEA response inhibition | inhibition, % at 3 µM | 46% of 2,400 active;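 active means inhibition above the run cutoff, the mean inhibition of all test compounds plus 3 SD, cut at about 49% in these data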;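 further: beta-PEA stimulus applied at its EC80; loss of beta-PEA calcium signal after compound pretreatment read as receptor desensitization; 0% = DMSO with beta-PEA at EC80 and 100% = DMSO alone without agonist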
# Ga16 nonsel ant: counter-screen for TAAR1 agonists: nonselective Ga16 antagonists; shares compounds with TAAR1 agonist; CHO-Ga16 ATP-induced calcium, Fluo-8 fluorescence; inhibition, % at 3 µM; 39% of 2,400 active; AID 651952;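 active means inhibition above the plate's mean compound inhibition plus 3 SD, computed per plate, cut at about 22% in these data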;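 further: 0% = EC80 ATP with DMSO and 100% = DMSO wells without ATP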
# Numbers without * were called inactive; nt = no result shown. In the library only some 2.3% were active in any assay of this set; here they are far more common.
SMILES,V1R ag counter,OXTR potentiate,TAAR1 antag,TAAR1 agonist,OXTR agonist,TAAR1 ag conf,Ga16 nonsel ag,TAAR1 desens,Ga16 nonsel ant
COc1ccc(CNS(=O)(=O)c2cc(Br)ccc2Br)c(OC)c1,nt,nt,-10,0,nt,nt,nt,nt,nt
CC(NC(=O)Cc1ccc(-c2ccccc2)cc1)c1ccccc1 (configuration not stated),2,-19,22,60*,6,17,18*,7,9
Cc1ccc(S(=O)(=O)NC2=NCN(CCc3ccccc3)CN2)cc1,0,-12,3,64*,0,43*,0,2,8
CCC(CC)NC(=O)CON=C1c2ccccc2-c2ccccc21,-1,-3,21,43*,-2,14,10,20,8
O=C(Nc1ccc2oc(-c3ccncc3)nc2c1)c1ccccc1F,3,-5,13,50*,2,5,20*,-1,14
Cc1ccc(S(=O)(=O)N2CCOC23CCN(S(=O)(=O)c2c(C)cc(C)cc2C)CC3)cc1,1,-14,15,-1,1,nt,nt,nt,nt
COc1ccc(C(=O)NCC(=O)N/N=C/c2cn[nH]c2-c2ccccc2)cc1,-1,-6,0,-1,-1,nt,nt,nt,nt
CCCOc1ccc(C(=O)OCC(=O)NCCc2ccc(OCC)c(OCC)c2)cc1OC,0,2,-34,0,-2,nt,nt,nt,nt
CC(C)Cc1ccc([C@H](C)C(=O)O)cc1,0,-8,6,1,1,nt,nt,nt,nt
Cc1ccc(C(=O)Nn2c(O)c(C=C3N=c4ccccc4=N3)sc2=S)cc1,1,-10,35,54*,1,52*,3,59*,23*
Nc1nonc1-n1nnc(C(=O)N/N=C/c2ccncc2)c1-c1cccs1,2,-8,-9,10,2,nt,nt,nt,nt
O=[N+]([O-])c1ccc(CSc2nnc(-c3cccnc3)o2)cc1,nt,nt,-7,1,nt,nt,nt,nt,nt
CCOC(=O)CNC(=O)CNC(=O)c1nn(-c2ccc(OC)c(OC)c2)c(=O)c2ccccc12,0,0,-5,5,0,nt,nt,nt,nt
C=CCc1cc(OC)ccc1OCCOCCN1CCc2ccccc2C1,0,-7,-12,48*,1,56*,6,13,4
CCOC(=O)NC(NCCc1ccccc1)(C(F)(F)F)C(F)(F)F,0,0,87*,87*,-1,98*,15*,87*,-8
OC(CNCCc1ccccc1)COc1ccc(OCC(O)CNCCc2ccccc2)cc1 (configuration not stated),1,-11,0,13,2,nt,nt,nt,nt
CC(CCc1ccccc1)NCC#N (configuration not stated),2,-3,-15,53*,1,51*,0,8,6
O=C(Cc1ccccc1)NC(NCCc1ccccc1)C(Cl)(Cl)Cl (configuration not stated),3,-24,9,44*,-1,50*,2,15,8
COc1cccc(OCCCN2CCC(C(O)(c3ccccc3)c3ccccc3)CC2)c1,nt,nt,37,42*,nt,23,13*,13,26*
NCCc1c(-c2ccccc2)n(-c2ccccc2)c2ccccc12,nt,nt,63*,61*,nt,85*,51*,96*,34*
